Measured values published in ChEMBL document CHEMBL1268917, “Synthesis and biological evaluation of radio-iodinated benzimidazoles as SPECT imaging agents for NR2B subtype of NMDA receptor” (Bioorg Med Chem, 2010).

Tests used:
[1] = biological target: Glutamate receptor ionotropic, NMDA 2B (Rattus norvegicus) (UniProt Q00960); experiment: Binding affinity to NR2B receptor in rat cerebral cortex at 0.09 to 0.14 nM after 30 mins by autoradiography in presence of prazosin relative to control; type: tissue-based; settings: tested as the 125I-labelled form
Chain of Glutamate receptor ionotropic, NMDA 2B (Rattus norvegicus) (Q00960 27-1482 limits assumed): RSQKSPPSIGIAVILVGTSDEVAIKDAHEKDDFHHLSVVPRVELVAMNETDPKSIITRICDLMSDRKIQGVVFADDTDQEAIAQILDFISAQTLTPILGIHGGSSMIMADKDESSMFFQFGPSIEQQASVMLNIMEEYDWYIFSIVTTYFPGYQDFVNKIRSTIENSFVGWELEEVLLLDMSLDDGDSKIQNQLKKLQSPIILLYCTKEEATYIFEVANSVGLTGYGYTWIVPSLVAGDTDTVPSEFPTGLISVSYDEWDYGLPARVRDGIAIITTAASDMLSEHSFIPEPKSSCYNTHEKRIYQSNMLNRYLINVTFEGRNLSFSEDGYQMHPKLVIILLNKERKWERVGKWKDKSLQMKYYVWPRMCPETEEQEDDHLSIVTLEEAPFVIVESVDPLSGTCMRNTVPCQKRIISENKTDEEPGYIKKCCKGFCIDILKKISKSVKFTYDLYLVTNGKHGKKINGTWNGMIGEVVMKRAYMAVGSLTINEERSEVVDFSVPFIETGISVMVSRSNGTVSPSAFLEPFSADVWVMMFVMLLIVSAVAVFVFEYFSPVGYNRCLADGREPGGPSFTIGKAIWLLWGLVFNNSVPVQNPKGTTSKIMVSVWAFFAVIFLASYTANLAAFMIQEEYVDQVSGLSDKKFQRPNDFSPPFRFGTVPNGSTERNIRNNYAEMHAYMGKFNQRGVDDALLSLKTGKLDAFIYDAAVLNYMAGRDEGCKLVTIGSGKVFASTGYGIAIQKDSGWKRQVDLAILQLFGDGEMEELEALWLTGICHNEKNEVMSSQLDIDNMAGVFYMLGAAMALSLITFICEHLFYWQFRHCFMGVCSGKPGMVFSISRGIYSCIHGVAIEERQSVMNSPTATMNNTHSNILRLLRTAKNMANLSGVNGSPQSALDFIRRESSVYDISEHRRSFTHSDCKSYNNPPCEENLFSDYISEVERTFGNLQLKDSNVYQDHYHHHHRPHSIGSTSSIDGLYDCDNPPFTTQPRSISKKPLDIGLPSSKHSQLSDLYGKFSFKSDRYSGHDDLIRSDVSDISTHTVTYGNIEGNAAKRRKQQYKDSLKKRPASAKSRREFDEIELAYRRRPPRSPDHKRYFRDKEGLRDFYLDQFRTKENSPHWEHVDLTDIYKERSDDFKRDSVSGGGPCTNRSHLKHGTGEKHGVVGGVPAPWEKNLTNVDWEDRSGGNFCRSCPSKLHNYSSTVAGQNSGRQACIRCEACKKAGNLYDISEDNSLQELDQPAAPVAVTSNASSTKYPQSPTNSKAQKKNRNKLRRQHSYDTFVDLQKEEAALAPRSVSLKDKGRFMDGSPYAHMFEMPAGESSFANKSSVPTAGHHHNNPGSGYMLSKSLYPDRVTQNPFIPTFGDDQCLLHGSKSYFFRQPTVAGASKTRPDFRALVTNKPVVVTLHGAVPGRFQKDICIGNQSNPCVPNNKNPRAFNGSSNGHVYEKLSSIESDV
Procedure, shortened: (§1)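 Rinsed three times 3 min in cold buffer with 1% BSA, dipped in cold water, air-dried, exposed to imaging plates; PSL per mm² in ROIs. Expressed as % control binding; at least triplicate slices from three rats.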

[2] = biological target: Glutamate receptor ionotropic, NMDA 2B (Rattus norvegicus) (UniProt Q00960); experiment: Binding affinity to NR2B receptor in rat hippocampus at 0.09 to 0.14 nM after 30 mins by autoradiography in presence of prazosin relative to control; type: tissue-based; settings: tested as the 125I-labelled form; procedure, shortened: as §1
[3] = biological target: Glutamate receptor ionotropic, NMDA 2B (Rattus norvegicus) (UniProt Q00960); experiment: Binding affinity to NR2B receptor in rat cerebellum at 0.09 to 0.14 nM after 30 mins by autoradiography in presence of prazosin relative to control; type: tissue-based; settings: tested as the 125I-labelled form; procedure, shortened: as §1
[4] = biological target: Glutamate receptor ionotropic, NMDA 2B (Rattus norvegicus) (UniProt Q00960); experiment: Binding affinity to NR2B receptor in rat cerebral cortex at 0.09 to 0.14 nM after 30 mins by autoradiography in presence of DTG relative to control; type: tissue-based; settings: tested as the 125I-labelled form; procedure, shortened: as §1
[5] = biological target: Glutamate receptor ionotropic, NMDA 2B (Rattus norvegicus) (UniProt Q00960); experiment: Binding affinity to NR2B receptor in rat hippocampus at 0.09 to 0.14 nM after 30 mins by autoradiography in presence of DTG relative to control; type: tissue-based; settings: tested as the 125I-labelled form; procedure, shortened: as §1
[6] = biological target: Glutamate receptor ionotropic, NMDA 2B (Rattus norvegicus) (UniProt Q00960); experiment: Binding affinity to NR2B receptor in rat cerebellum at 0.09 to 0.14 nM after 30 mins by autoradiography in presence of DTG relative to control; type: tissue-based; settings: tested as the 125I-labelled form; procedure, shortened: as §1
[7] = biological target: Glutamate receptor ionotropic, NMDA 2B (Rattus norvegicus, UniProt Q00960); experiment: Displacement of [3H]ifenprodil from NR2B receptor in rat cortical synaptic membranes; type: cell membranes, Membrane
Chain of Glutamate receptor ionotropic, NMDA 2B (Q00960 whole entry): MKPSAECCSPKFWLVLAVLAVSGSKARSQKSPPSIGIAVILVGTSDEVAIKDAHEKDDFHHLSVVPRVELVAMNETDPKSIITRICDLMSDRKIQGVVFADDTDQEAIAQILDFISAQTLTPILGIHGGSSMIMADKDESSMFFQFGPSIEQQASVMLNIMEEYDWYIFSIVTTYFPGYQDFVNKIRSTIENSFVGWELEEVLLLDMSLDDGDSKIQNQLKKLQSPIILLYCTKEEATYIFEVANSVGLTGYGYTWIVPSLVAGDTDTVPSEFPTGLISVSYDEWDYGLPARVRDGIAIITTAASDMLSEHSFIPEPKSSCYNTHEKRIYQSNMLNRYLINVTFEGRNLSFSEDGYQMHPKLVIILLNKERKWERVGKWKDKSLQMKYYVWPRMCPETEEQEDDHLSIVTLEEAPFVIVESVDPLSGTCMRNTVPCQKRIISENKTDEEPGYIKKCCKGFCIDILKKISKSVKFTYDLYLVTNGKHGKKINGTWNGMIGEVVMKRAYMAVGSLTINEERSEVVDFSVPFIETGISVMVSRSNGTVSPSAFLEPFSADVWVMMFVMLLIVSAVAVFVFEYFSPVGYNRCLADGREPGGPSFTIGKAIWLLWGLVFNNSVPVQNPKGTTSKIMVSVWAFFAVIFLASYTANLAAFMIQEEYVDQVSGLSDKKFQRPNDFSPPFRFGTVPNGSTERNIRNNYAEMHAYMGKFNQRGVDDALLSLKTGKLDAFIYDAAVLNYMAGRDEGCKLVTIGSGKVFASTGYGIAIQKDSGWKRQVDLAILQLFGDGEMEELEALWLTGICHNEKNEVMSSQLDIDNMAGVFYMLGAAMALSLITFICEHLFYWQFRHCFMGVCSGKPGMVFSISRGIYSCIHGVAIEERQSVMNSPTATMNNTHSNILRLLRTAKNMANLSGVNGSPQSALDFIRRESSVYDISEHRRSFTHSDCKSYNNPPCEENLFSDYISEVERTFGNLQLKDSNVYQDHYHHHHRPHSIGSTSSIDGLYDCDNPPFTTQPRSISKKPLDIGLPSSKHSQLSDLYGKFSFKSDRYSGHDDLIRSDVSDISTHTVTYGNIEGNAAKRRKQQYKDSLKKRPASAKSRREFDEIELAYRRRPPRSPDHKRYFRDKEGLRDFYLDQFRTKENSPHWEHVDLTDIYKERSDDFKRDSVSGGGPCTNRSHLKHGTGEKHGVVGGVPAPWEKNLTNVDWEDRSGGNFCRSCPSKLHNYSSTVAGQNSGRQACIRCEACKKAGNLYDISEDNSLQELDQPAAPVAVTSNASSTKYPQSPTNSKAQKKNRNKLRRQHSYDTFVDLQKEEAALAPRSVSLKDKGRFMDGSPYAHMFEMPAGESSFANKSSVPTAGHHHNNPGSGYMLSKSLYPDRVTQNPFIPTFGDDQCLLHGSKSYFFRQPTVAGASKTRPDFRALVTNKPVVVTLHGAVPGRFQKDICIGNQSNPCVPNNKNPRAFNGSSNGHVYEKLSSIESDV

[8] = Octanol-buffer partition coefficient, log D of the compound at pH 7.4; type: physicochemical
[9] = Lipophilicity, log P of the compound; type: physicochemical; settings: octanol/water
[10] = biological target: Glutamate receptor ionotropic, NMDA 2B (Rattus norvegicus) (UniProt Q00960); experiment: Binding affinity to NR2B receptor in rat cerebral cortex at 0.09 to 0.14 nM after 30 mins by autoradiography in presence of Ro-256981 relative to control; type: tissue-based; settings: tested as the 125I-labelled form; procedure, shortened: as §1
[11] = biological target: Glutamate receptor ionotropic, NMDA 2B (Rattus norvegicus) (UniProt Q00960); experiment: Binding affinity to NR2B receptor in rat hippocampus at 0.09 to 0.14 nM after 30 mins by autoradiography in presence of Ro-256981 relative to control; type: tissue-based; settings: tested as the 125I-labelled form; procedure, shortened: as §1
[12] = biological target: Glutamate receptor ionotropic, NMDA 2B (Rattus norvegicus) (UniProt Q00960); experiment: Binding affinity to NR2B receptor in rat cerebellum at 0.09 to 0.14 nM after 30 mins by autoradiography in presence of Ro-256981 relative to control; type: tissue-based; settings: tested as the 125I-labelled form; procedure, shortened: as §1

Activity [1] [%] | Activity [2] [%] | Activity [3] [%] | Activity [4] [%] | Activity [5] [%] | Activity [6] [%] | Ki [7] [nM] | logD [8] | logP [9] | Activity [10] [%] | Activity [11] [%] | Activity [12] [%] | SMILES
92.8 | 95.5 | 97 | 93 | 108 | 104 | 5.75 | 3.54 | 3.54 | 58.1 | 59 | 89.3 | CS(=O)(=O)Nc1ccc2nc(CN3CCC(Cc4ccc(I)cc4)CC3)[nH]c2c1
 |  |  |  |  |  | 32.5 | 3.74 |  |  |  |  | Oc1ccc2nc(CN3CCC(Oc4ccc(I)cc4)CC3)[nH]c2c1
 |  |  |  |  |  | 3.09 |  |  |  |  |  | Oc1ccc2nc(CN3CCC(Cc4ccccc4)CC3)[nH]c2c1
